This is an account of results in article PMC2738612 (Biochemistry, 2009).

Assay [1] deals with MMP-2 CBD modules. To be noted: cited from earlier work.
Assay [2] concerns gelatin (denatured type I collagen). Briefly: Surface plasmon resonance binding to immobilized gelatin. The note with it: 1 µM analyte, Biacore buffer pH 7.4; compared to WT CBD. Further details: species or system rat.
In assay [3] the test system is native type I collagen. Briefly: Surface plasmon resonance binding to immobilized native type I collagen. The arrangement: species or system rat. The note with it: 1 µM analyte, Biacore buffer pH 7.4; compared to WT CBD. Summed up: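 Native non-pepsin-treated acid-soluble rat tail type I collagen in 10 mM sodium acetate, pH 4.5, was amine-coupled to EDC/NHS-activated CM5 chips at ~3000 RU, then ethanolamine-blocked; an uncoated flow cell served as control. Analytes at 1 µM in 10 mM HEPES, 150 mM NaCl, 0.005% P20, pH 7.4, flowed at 5 µl/min for 6 min. RU were averaged over 5 s before injection end. Chips were regenerated with 6 M guanidine-HCl, with WT CBD run at the start and end of each series.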
A general note: Surface plasmon resonance follows binding to a sensor surface in real time, without labels.

Assay [4] deals with denatured type I collagen (gelatin), rat tail (rat, UniProt P02454 152-1207; P02466 86-1125). Description: SPR.

Positions count from the first letter of the chain named.

Chain of denatured type I collagen (gelatin), rat tail (P02454 152-1207, chain 1 of 2): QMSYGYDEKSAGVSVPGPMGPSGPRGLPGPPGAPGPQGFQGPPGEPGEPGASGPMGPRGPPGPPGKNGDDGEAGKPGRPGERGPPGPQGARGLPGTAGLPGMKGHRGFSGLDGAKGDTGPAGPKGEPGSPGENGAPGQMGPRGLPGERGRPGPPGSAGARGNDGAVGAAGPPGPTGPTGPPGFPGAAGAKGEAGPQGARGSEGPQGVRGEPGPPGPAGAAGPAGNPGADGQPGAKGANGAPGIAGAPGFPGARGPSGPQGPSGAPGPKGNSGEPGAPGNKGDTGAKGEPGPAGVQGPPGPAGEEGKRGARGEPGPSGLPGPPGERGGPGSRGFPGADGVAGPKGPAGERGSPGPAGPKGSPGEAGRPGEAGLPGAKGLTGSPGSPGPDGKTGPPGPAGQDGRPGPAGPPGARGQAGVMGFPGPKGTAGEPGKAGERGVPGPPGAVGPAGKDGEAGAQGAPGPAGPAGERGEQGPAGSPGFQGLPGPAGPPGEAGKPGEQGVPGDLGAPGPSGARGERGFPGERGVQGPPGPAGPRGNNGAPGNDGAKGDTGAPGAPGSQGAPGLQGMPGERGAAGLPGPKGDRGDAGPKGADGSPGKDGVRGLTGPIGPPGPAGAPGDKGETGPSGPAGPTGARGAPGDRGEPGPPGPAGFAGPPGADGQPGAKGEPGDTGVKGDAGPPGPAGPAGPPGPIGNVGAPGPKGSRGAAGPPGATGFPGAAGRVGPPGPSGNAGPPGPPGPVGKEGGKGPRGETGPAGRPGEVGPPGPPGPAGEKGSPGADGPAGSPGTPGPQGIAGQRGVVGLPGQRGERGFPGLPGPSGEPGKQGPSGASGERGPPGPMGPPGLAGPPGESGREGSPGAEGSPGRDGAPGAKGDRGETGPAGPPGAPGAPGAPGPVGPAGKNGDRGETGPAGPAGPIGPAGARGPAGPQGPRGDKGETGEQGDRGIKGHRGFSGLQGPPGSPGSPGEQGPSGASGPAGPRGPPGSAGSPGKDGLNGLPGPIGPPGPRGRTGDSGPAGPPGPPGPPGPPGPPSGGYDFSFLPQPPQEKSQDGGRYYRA
Chain of denatured type I collagen (gelatin), rat tail (P02466 86-1125, chain 2 of 2): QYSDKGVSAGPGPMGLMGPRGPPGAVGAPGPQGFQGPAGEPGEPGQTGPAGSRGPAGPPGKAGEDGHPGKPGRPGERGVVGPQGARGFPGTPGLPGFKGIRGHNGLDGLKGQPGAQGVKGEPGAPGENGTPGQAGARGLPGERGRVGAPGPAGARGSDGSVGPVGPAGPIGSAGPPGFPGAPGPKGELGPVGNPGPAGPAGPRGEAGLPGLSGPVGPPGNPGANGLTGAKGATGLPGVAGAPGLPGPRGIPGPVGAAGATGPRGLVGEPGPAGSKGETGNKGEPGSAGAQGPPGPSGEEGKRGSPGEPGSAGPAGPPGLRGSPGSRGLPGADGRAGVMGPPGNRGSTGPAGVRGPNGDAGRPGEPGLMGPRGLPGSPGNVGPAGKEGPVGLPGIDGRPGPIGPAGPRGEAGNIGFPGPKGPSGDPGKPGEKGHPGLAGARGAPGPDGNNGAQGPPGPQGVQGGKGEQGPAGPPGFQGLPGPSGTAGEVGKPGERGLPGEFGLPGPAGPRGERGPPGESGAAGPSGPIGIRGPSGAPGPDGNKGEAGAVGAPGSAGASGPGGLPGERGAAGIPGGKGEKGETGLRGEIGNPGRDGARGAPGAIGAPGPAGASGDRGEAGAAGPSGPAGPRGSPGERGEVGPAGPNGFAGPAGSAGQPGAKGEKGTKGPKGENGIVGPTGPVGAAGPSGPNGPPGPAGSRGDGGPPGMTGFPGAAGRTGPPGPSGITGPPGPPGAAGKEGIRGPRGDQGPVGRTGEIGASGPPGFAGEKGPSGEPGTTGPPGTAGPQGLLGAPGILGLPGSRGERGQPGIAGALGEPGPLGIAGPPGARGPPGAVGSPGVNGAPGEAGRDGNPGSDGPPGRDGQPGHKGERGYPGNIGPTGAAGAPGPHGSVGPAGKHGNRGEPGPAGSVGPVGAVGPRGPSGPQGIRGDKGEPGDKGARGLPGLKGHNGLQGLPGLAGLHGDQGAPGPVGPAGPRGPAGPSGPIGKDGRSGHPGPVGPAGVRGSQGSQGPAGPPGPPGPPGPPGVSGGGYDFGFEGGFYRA

(Pro-Pro-Gly)6: the “relative affinity of modules 1 and 2 versus module 3 for collagen-like peptide” value in assay [1] was “modules 1 and 2 have higher affinity”. Further, the “spectral perturbations of isolated CBD module 2” value in assay [1] (early NMR study) is “spectral perturbations of the surface-exposed aromatic residues Phe21, Tyr38, Trp40, Tyr47, Tyr53 and Phe55, as well as the neighboring Gly33-Gly37 segment”.

B1: E^321A: rCBD variant, single-point alanine substitution at E^321, module 2 (protein)
chain: APSPIIKFPGDVAPKTDKELAVQYLNTFYGCPKESCNLFVLKDTLKKMQKFFGLPQTGDLDQNTIETMRKPRCGNPDVANYNFFPRKPKWDKNQITYRIIGYTPDLDPETVDDAFARAFQVWSDVTPLRFSRIHDGEADIMINFGRWEHGDGYPFDGKDGLLAHAFAPGTGVGGDSHFDDDELWTLGEGQVVRVKYGNADGEYCKFPFLFNGKEYNSCTDTGRSDGFLWCSTTYNFEKDGKYGFCPHEALFTMGGNAEGQPCKFPFRFQGTSYDSCTTEGRTDGYRWCGTTADYDRDKKYGFCPETAMSTVGGNSEGAPCVFPFTFLGNKYESCTSAGRSDGKMWCATTANYDDDRKWGFCPDQGYSLFLVAAHEFGHAMGLEHSQDPGALMAPIYTYTKNFRLSQDDIKGIQELYGASPDIDLGTGPTPTLGPVTPEICKQDIVFDGIAQIRGEIFFFKDRFIWRTVTPRDKPMGPLLVATFWPELPEKIDAVYEAPQEEKAVFFAGNEYWIYSASTLERGYPKPLTSLGLPPDVQRVDAAFNWSKNKKTYIFAGDKFWRYNEVKKKMDPGFPKLIADAWNAIPDNLDAVVDLQGGGHSYFFKGAYYLKLENQSLKSVKFGSIKSDWLGC
modifications: biotinylated for the microwell assay; left off: His tag, end not stated, state not stated
Turning to B1, the “binding to gelatin / denatured type I collagen (SPR, RU)” value in assay [2] is reported as “no reduction in collagen-binding”. Moreover, the “binding to native type I collagen (SPR, RU)” value in assay [3] is on record as “no reduction in collagen-binding”.

B2: F^297A: rCBD variant, single-point alanine substitution at F^297, module 2 (protein)
chain: B1 chain with F268A, A292E
modifications: biotinylated for the microwell assay; left off: His tag, end not stated, state not stated
Take B2: the “binding to gelatin / denatured type I collagen (SPR, RU)” value in assay [2] was “strong reduction in binding”. Besides, the “binding to native type I collagen (SPR, RU)” value in assay [3] was “strong reduction in binding”.

B3: W^374A: rCBD variant, single-point alanine substitution at W^374, module 3 (protein)
chain: B1 chain with A292E, W345A
modifications: biotinylated for the microwell assay; left off: His tag, end not stated, state not stated
Turning to B3, the “binding to gelatin / denatured type I collagen (SPR, RU)” value in assay [2] was “strong reduction in binding”. In addition, the “binding to native type I collagen (SPR, RU)” value in assay [3] is recorded as “strong reduction in binding”.

B4: Y^329A: rCBD variant, single-point alanine substitution at Y^329, module 2 (protein)
chain: B1 chain with A292E, Y300A
modifications: biotinylated for the microwell assay; left off: His tag, end not stated, state not stated
As for B4, in assay [2], the “binding to gelatin / denatured type I collagen (SPR, RU)” value is “strong reduction in binding”. In addition, the “binding to native type I collagen (SPR, RU)” value in assay [3] is listed as “strong reduction in binding”.

B5: F^280A: rCBD variant, single-point alanine substitution at F^280, negative control (protein)
chain: B1 chain with F251A, A292E
modifications: biotinylated for the microwell assay; left off: His tag, end not stated, state not stated
Take B5: the “binding to gelatin / denatured type I collagen (SPR, RU)” value in assay [2] is “no reduction in collagen-binding”. Moreover, the “binding to native type I collagen (SPR, RU)” value in assay [3] was “no reduction in collagen-binding”.

B6: R^368A: rCBD variant, single-point alanine substitution at R^368, module 3 (protein)
chain: B1 chain with A292E, R339A
modifications: biotinylated for the microwell assay; left off: His tag, end not stated, state not stated
Consider B6, for which the “binding to gelatin / denatured type I collagen (SPR, RU)” value in assay [2] is recorded as “strong reduction in binding”. The “binding to native type I collagen (SPR, RU)” value in assay [3] is “strong reduction in binding”.

B7: Y^381A: rCBD variant, single-point alanine substitution at Y^381, module 3 (protein)
chain: B1 chain with A292E, Y352A
modifications: biotinylated for the microwell assay; left off: His tag, end not stated, state not stated
Turning to B7, in assay [2], the “binding to gelatin / denatured type I collagen (SPR, RU)” value is given as “strong reduction in binding”. Further, in assay [3], the “binding to native type I collagen (SPR, RU)” value was “strong reduction in binding”.

B8: Y^302A: rCBD variant, single-point alanine substitution at Y^302, module 2 (protein)
chain: B1 chain with Y273A, A292E
modifications: biotinylated for the microwell assay; left off: His tag, end not stated, state not stated
B8: in assay [2], the “binding to gelatin / denatured type I collagen (SPR, RU)” value is listed as “strong reduction in binding”. For the same molecule, the “binding to native type I collagen (SPR, RU)” value in assay [3] is reported as “strong reduction in binding”.

B9: E^361A: rCBD variant, single-point alanine substitution at E^361, negative control (protein)
chain: B1 chain with A292E, E332A
modifications: biotinylated for the microwell assay; left off: His tag, end not stated, state not stated
Turning to B9, the “binding to gelatin / denatured type I collagen (SPR, RU)” value in assay [2] is on record as “no reduction in collagen-binding”. Further, the “binding to native type I collagen (SPR, RU)” value in assay [3] is on record as “no reduction in collagen-binding”.

B10: Y^323A: rCBD variant, single-point alanine substitution at Y^323, module 2 (protein)
chain: B1 chain with A292E, Y294A
modifications: biotinylated for the microwell assay; left off: His tag, end not stated, state not stated
With B10, the “binding to gelatin / denatured type I collagen (SPR, RU)” value in assay [2] is “strong reduction in binding”. The “binding to native type I collagen (SPR, RU)” value in assay [3] is “strong reduction in binding”.

B11: Recombinant collagen binding domain (CBD) from human MMP-2, wildtype (domain or fragment)
chain: VVRVKYGNADGEYCKFPFLFNGKEYNSCTDTGRSDGFLWCSTTYNFEKDGKYGFCPHEALFTMGGNAEGQPCKFPFRFQGTSYDSCTTEGRTDGYRWCGTTEDYDRDKKYGFCPETAMSTVGGNSEGAPCVFPFTFLGNKYESCTSAGRSDGKMWCATTANYDDDRKWGFCPDQ
modifications: 15N (or 15N and 13C) labelled for NMR; biotinylated for the microwell assay
In general, Kd refers to the constant that tells how readily two partners part at equilibrium. A lower Kd goes with tighter binding. Consider B11, for which the Kd in assay [4] is 2.9 µM.
